Here are results for four compounds from PMC10392308 (Journal of Enzyme Inhibition and Medicinal Chemistry, 2023).

The structures appear in SMILES notation. Values after ≈ are worked out from the molar mass of the structure shown.

One data set concerns HCT116 cancer cells. Description: In vivo anticancer effect in nude mice inoculated with HCT116 cells. On the set-up: species or system Balb/c nude mice. The conditions noted are these: for Tumour growth inhibition rate: by tumour weight; for Tumour weight / Tumour volume at the end of the administration: compound 2 2.5 and 1 mg/kg, 5-FU 10 mg/kg; for Tumour weight: p < 0.001 vs control; for Tumour volume at the end of the administration: p < 0.01 vs control. In a few lines:
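Female Balb/c nude mice, 8 weeks old, received 0.1 ml of 1 × 10^8/mL HCT116 cells in the right armpit, six mice per group. At about 100 mm3 tumour, dosing began: i.p., 5 ml/kg, once every two days, vehicle 5% DMSO in soybean oil, with a vehicle group and a 5-FU group. Body weight and tumour diameters were taken every 3 d, with volume = A×B²/2. Inhibition = (1 − mean treated/control tumour weight) × 100%.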

In another data set the test system is TNF-α. Description: ELISA detection of TNF-α in tumour mice. Particulars: serum, compound 2 1 and 2.5 mg/kg, 5-FU 10 mg/kg, vs control. The data set is classed as in vivo, nude mice. An outline of the steps:
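HCT116 xenografts (1×10^8 cells/mL, 0.1 ml, right armpit) in 8-week-old female Balb/c nude mice, six per group. Test compound given i.p. in 5% DMSO/soybean oil (5 ml/kg) from ~100 mm3 tumours for 20 days. At sacrifice, serum held 2 h, spun 1000 × g for 20 min, stored −80 °C. TNF-α measured by mouse ELISA kit, six sera per group, triplicate wells.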
For orientation: In an ELISA, binding on a coated surface is turned into a signal by an enzyme label.

In another data set the test system is tumour tissue. Nature of the data set: Haematoxylin-eosin staining. It is filed as in vivo, nude mice. The conditions noted are these: compound 2 1 and 2.5 mg/kg, 5-FU 10 mg/kg; vs control group. An outline of the steps:
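Female Balb/c nude mice (8 weeks) bore HCT116 xenografts from 1×10^8 cells/mL, 0.1 ml in the right armpit, six per group. Dosing was i.p. in 5% DMSO/soybean oil at 5 ml/kg, starting at ~100 mm3, for 20 days, with vehicle controls. Tumours collected after sacrifice and stained with haematoxylin-eosin; nuclei blue, cytoplasm red.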

For data set [1], the system named is VEGF. Description: Immunohistochemical detection of VEGF expression in tumour tissue. The data set is classed as in vivo, nude mice. The conditions noted are these: compound 2 1 and 2.5 mg/kg, 5-FU 10 mg/kg; p < 0.0001 vs control.
The subject of the next data set is zebrafish larvae. Description: Zebrafish adult fish. It is filed as in vivo. Particulars: for Concentrations causing acute toxicity in zebrafish larvae: in vivo. In a few lines: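 Normally developed larvae at 3 dpf were placed in 24-well plates, six per well, and exposed to test compound at 0.1, 0.2, 0.3, 0.4 and 0.5 μM. Mortality was recorded at 24 h and 72 h.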

The test system of data set [2] is MGC-803 cells. Nature of the data set: Cell cycle analysis with flow cytometry. The conditions noted are these: for Cells in G1 phase: DMSO 64.36%; for Phase in which the cell cycle is blocked: MGC-803, 18 h; for Cells in S phase: DMSO 20.59%. It is filed as cell-based, human. In general terms: Flow cytometry measures light scatter and fluorescence of single cells or particles in a stream.

Data set [3] in a line: Water solubility determination using HPLC. The data set is classed as physicochemical. Particulars: 37 °C, thermodynamic from solid. In a few lines:
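[…] were sonicated 10 min at 37 °C. After standing 1 h, the clear upper liquid was membrane-filtered and injected on HPLC. Water solubility was calculated from peak area using the regression equation.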

For data set [4], the system named is VEGF. Description: ELISA for the expression of VEGF in MGC-803 cells. The data set is classed as cell-based, human. Particulars: for Effect on the expression of VEGF: MGC-803, 0.1, 0.5, 1 µM, hypoxia or not. In a few lines:
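The hypoxia arm used 100 µM CoCl2·6H2O (1% O2) and was run beside 21% O2 cultures. MGC-803 cells were exposed 24 h to test compound at 0.1, 0.5 or 1 µM, with a 0.1% DMSO blank and a positive control. Supernatants were spun at 1000 × g for 20 min at 4 °C, and VEGF was quantified by human VEGF ELISA kit.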

Data set [5] has as its system MGC-803 cells. Nature of the data set: Apoptosis assay with flow cytometry. It is filed as cell-based, human. Particulars: MGC-803, 18 h, highest value reached; blank control 8.2.
Another data set concerns HCT-116. Nature of the data set: MTT antiproliferative assay, HCT-116. The data set is classed as cell-based. The conditions noted are these: Homo sapiens, HCT-116, 48 h, read-out: IC50 values, HCT-116, MTT, 48 h. A general note: Formazan colour is commonly taken as a measure of viable cells.
For another data set, the system named is zebrafish embryos. Description: Zebrafish embryonic acute toxicity test. The data set is classed as in vivo. In a few lines: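 Normally developed embryos at 6 hpf were placed in 24-well plates, six per well, and exposed for three days to test compound at 0.1, 0.15, 0.2, 0.3 and 0.5 μM, with a 0.5% DMSO blank. Hatching (shell without membrane) and death (cardiac arrest) were scored every 24 h. Incubation rate = hatched/total embryos × 100%, and mortality = dead/total × 100%.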

The next data set relates to MMP-9. Description: ELISA for the expression of MMP-9 in MGC-803 cells. The data set is classed as cell-based, human. Particulars: for MMP-9 expression: control 18.6 ng/ml; for Effect on the expression of MMP-9: MGC-803, 0.1, 0.5, 1 µM.
The test system of the next data set is AGS. Description: MTT antiproliferative assay, AGS. It is filed as cell-based. Particulars: Homo sapiens, 48 h, read-out: IC50 values, AGS, MTT, 48 h.

Take `O=c1[nH]cc(F)c(=O)[nH]1` [5-FU, 5-fluorouracil, reference compound]: in the data set with HCT116 cancer cells (10 mg/kg intraperitoneally), the “Tumour growth inhibition rate” value is on record as 37.02%. For the same compound, in the data set on HCT116 cancer cells, the Tumour weight result is reported as “significantly lower than that in the control group” and the “Tumour volume at the end of the administration” value is given as “significantly smaller than that of the control”. In addition, the “TNF-α content of tumour mice” value in the data set with TNF-α is recorded as “increased the TNF-α content significantly”. Also, in the data set on tumour tissue, the “Morphological changes in tumour tissue (HE)” value is “tumour tissue structure was seriously damaged and the cell necrosis was obvious”. The “VEGF expression in tumour tissue (immunohistochemistry)” value in the data set with VEGF [1] is given as “downregulated the VEGF expression significantly”.

The solubility is how much of the substance goes into solution per volume. Lower therefore signals a poorly soluble substance. The term IC50 denotes the concentration that gives 50% inhibition. Compound `CC1=C(O)C(=O)C=C2C1=CC=C1[C@@]2(C)CC[C@@]2(C)[C@@H]3C[C@](C)(C(=O)OCCCO)CC[C@]3(C)CC[C@]12C` [Compound 2, 3-Hydroxypropyl (2 R,4aS,6aS,12bR,14aS,14bR)-10-hydroxy-2,4a,6a,9,12b,14a-hexamethyl-11-oxo-1,2,3,4,4a,5,6,6a,11,12b,13,14,14a,14b-tetradecahydropicene-2-carboxylate] came in with a 100% mortality concentration with zebrafish larvae (zebrafish larvae, exposed for 72 h) of 0.1 µM. Moreover, the “Concentrations causing acute toxicity in zebrafish larvae” value in the data set with zebrafish larvae is given as “higher than 0.1 μM”. The “Body weight during the treatment period” value is “no significant changes of body weight” with HCT116 cancer cells (1 mg/kg) and “downward trend” in the data set on HCT116 cancer cells (2.5 mg/kg). For the same compound, the “Mental state of the mice” value with HCT116 cancer cells (2.5 mg/kg) is on record as “depressed”. In addition, the Tumour weight entry in the data set on HCT116 cancer cells is listed as “significantly lower than that in the control group”. The “Tumour volume at the end of the administration” value with HCT116 cancer cells is “significantly smaller than that of the control”. Further, the “Tumour growth inhibition rate” value in the data set with HCT116 cancer cells (high-dose 2.5 mg/kg intraperitoneally) is reported as 55.82%; in the data set with HCT116 cancer cells (low-dose 1 mg/kg intraperitoneally) it was 50.83%. The “TNF-α content of tumour mice” value with TNF-α was “decreased the TNF-α content significantly in a dose-dependent manner”. Also, the “Cells in G2 phase” value in the data set on MGC-803 cells [2] (1 µM, 18 h, MGC-803, DMSO 15.05%) came out at 37.01%. The “Cells in G1 phase” value in the data set on MGC-803 cells [2] (1 µM, 18 h, MGC-803) was 44.77%. For the same compound, the “Phase in which the cell cycle is blocked” value with MGC-803 cells [2] is “G2 phase”. In data set [3], this compound had a solubility at 1 h of 11.8 µg/mL (≈ 23.2 µM). Besides, the VEGF expression was 430.8 pg/mL with VEGF [4] (CoCl2-induced hypoxia, 0.1 µM, control 568.1 pg/ml); 397.5 pg/mL in the data set on VEGF [4] (CoCl2-induced hypoxia, 0.5 µM, control 568.1 pg/ml); 328.8 pg/mL in the data set on VEGF [4] (CoCl2-induced hypoxia, 1 µM, control 568.1 pg/ml); 514.1 pg/mL in the data set on VEGF [4] (normal oxygen conditions, 0.1 µM, control 531.5 pg/ml); 398.1 pg/mL with VEGF [4] (normal oxygen conditions, 0.5 µM, control 531.5 pg/ml); 352.1 pg/mL with VEGF [4] (normal oxygen conditions, 1 µM, control 531.5 pg/ml). The “Effect on the expression of VEGF” value in the data set with VEGF [4] was “inhibited the expression of VEGF in a concentration-dependent manner”. In addition, the “Morphological changes in tumour tissue (HE)” value with tumour tissue was “tumour tissue structure was seriously damaged and the cell necrosis was obvious”. In the data set on MGC-803 cells [5], the “Overall apoptosis rate (early apoptosis + late apoptosis)” value was found to be 13%. Further, the values for the IC50 in the data set with HCT-116 and in the data set with AGS were 320 to 390 nM and 330 nM, respectively. For the same compound, the “Acute toxicity for zebrafish embryos” value in the data set with zebrafish embryos (0.1 μM) is “no acute toxicity”. In the data set on zebrafish embryos (0.15 μM), the “Incubation (hatching) rate of zebrafish embryos” value came to 25%. The “Hatching of zebrafish eggs” value in the data set with zebrafish embryos (0.2 μM) was “no eggs hatched”. Further, in the data set on zebrafish embryos (0.5 μM, on the first day), the “Death rate of zebrafish embryos” value is on record as 100%. Moreover, the “Mortality of zebrafish embryos” value with zebrafish embryos (0.5 μM, on the fourth day) is on record as 100%. For the same compound, the MMP-9 expression in the data set with MMP-9 (MGC-803, 0.5 µM) came to 10.04 ng/mL; in the data set on MMP-9 (MGC-803, 1 µM) it was 9.64 ng/mL. For the same compound, the “Effect on the expression of MMP-9” value in the data set with MMP-9 was “inhibited the expression of MMP-9 in MGC-803 cells in a concentration-dependent manner”. In addition, the “VEGF expression in tumour tissue (immunohistochemistry)” value with VEGF [1] is given as “downregulated the VEGF expression significantly”.

On to `CC1=C(O)C(=O)C=C2C1=CC=C1[C@@]2(C)CC[C@@]2(C)[C@@H]3C[C@](C)(C(=O)OCCCCO)CC[C@]3(C)CC[C@]12C` [Compound 3, 4-Hydroxybutyl (2 R,4aS,6aS,12bR,14aS,14bR)-10-hydroxy-2,4a,6a,9,12b,14a-hexamethyl-11-oxo-1,2,3,4,4a,5,6,6a,11,12b,13,14,14a,14b-tetradecahydropicene-2-carboxylate], for which the IC50 in the data set on HCT-116 was 320 to 390 nM.

As to `CC1=C(O)C(=O)C=C2C1=CC=C1[C@@]2(C)CC[C@@]2(C)[C@@H]3C[C@](C)(C(=O)O)CC[C@]3(C)CC[C@]12C` [celastrol, Celastrol, reference compound], the “Concentrations causing acute toxicity in zebrafish larvae” value in the data set with zebrafish larvae was “higher than 0.1 μM”. The “Cells in S phase” value with MGC-803 cells [2] (0.1 µM, 18 h, MGC-803) is on record as 19.18%; in the data set on MGC-803 cells [2] (1 µM, 18 h, MGC-803), 29.41%. For the same compound, in the data set with MGC-803 cells [2] (1 µM, 18 h, MGC-803), the “Cells in G1 phase” value is 52.96%. Also, the “Phase in which the cell cycle is blocked” value in the data set on MGC-803 cells [2] is reported as “S phase”. Also, the solubility at 1 h in data set [3] is 6.2 µg/mL (≈ 13.8 µM). The “Effect on the expression of VEGF” value with VEGF [4] is “inhibited the expression of VEGF in a concentration-dependent manner”. The “Overall apoptosis rate (early apoptosis + late apoptosis)” value in the data set on MGC-803 cells [5] is reported as 9.8%. In the data set on zebrafish embryos (0.2 μM), the “Death rate of zebrafish embryos” value is recorded as 50%. Further, the “Incubation (hatching) rate of zebrafish embryos” value in the data set with zebrafish embryos (0.3 or 0.5 μM) is on record as “zero”; with zebrafish embryos (exposure concentrations of 0.1, 0.15, and 0.2 μM), “more than 75%”. In the data set with MMP-9, the “Effect on the expression of MMP-9” value was “inhibited the expression of MMP-9 in MGC-803 cells in a concentration-dependent manner”.
